Test results reported in ChEMBL document CHEMBL5712917, “G9a regulates tumorigenicity and stemness through genome-wide DNA methylation reprogramming in non-small cell lung cancer” (Clin Epigenetics, 2020).
The source made the active and inactive calls.

Experiments:
[1] = test system: LCSC-2; test: Antitumor activity against human LCSC-2 cells assessed as increase in CDYL2 expression by Western blot analysis; format: functional, cell-based
Summary of the method: (§1)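 Western blot on TICs exposed to G9A inhibitor. Cells lysed in 2X SDS buffer; 10 μl lysate or 20 μg protein run on 4–12% SDS-PAGE, transferred to PVDF, blocked in 5% non-fat milk/TBST, then probed with primary and secondary antibodies against each target protein.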

[2] = test system: LCSC-2 (human); test: Antitumor activity against human LCSC-2 cells xenografted in NOD-SCID mouse assessed as increase in FOXP1 expression at 10 mg/kg, ip administered for 8 weeks by immunohistochemical staining assay
[3] = test system: LCSC-4; test: Antitumor activity against human LCSC-4 cells assessed as decrease in tumor sphere formation at 10 uM for 72 hrs; format: functional, cell-based
Summary of the method: (§2)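 Single cells from accutase-dissociated tumorspheres, 50,000–100,000 per well, grown in serum-free sphere medium (B-27, EGF, FGF, heparin). Exposed to 10 μM inhibitor at 37 °C for 72 h, then imaged. Sphere-forming capacity was scored by sphere size, and treated cells were compared with control by t test.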

[4] = test system: LCSC-2; test: Antitumor activity against human LCSC-2 cells assessed as decrease in cell proliferation at 10 uM for 72 hrs by CCK-8 assay; format: functional, cell-based
Summary of the method: (§3)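 TIC spheres dissociated to single cells with accutase and grown in serum-free DMEM/F12 with B-27, 25 ng/ml EGF, 25 ng/ml FGF and heparin. Cells were treated with 10 μM inhibitor at 37 °C for 72 h in 96-well format. CCK-8 solution was then added for 1–4 h and absorbance read at 450 nm. Groups compared against control by t test.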

[5] = test system: LCSC-2; test: Antitumor activity against human LCSC-2 cells assessed as increase in STAMBPL1 expression by Western blot analysis; format: functional, cell-based; summary of the method: as §1
[6] = test system: LCSC-4; test: Antitumor activity against human LCSC-4 cells assessed as increase in CDYL2 expression by Western blot analysis; format: functional, cell-based; summary of the method: as §1
[7] = test system: LCSC-4; test: Antitumor activity against human LCSC-4 cells assessed as increase in SP5 expression by Western blot analysis; format: functional, cell-based; summary of the method: as §1
[8] = test system: LCSC-2 (human); test: Antitumor activity against human LCSC-2 cells xenografted in NOD-SCID mouse assessed as suppression of tumor volume at 10 mg/kg, ip administered for 8 weeks
[9] = test system: LCSC-2 (human); test: Antitumor activity against human LCSC-2 cells xenografted in NOD-SCID mouse assessed as decrease in G9a expression at 10 mg/kg, ip administered for 8 weeks by immunohistochemical staining assay
[10] = test system: LCSC-2 (human); test: Antitumor activity against human LCSC-2 cells xenografted in NOD-SCID mouse assessed as increase in SP5 expression at 10 mg/kg, ip administered for 8 weeks by immunohistochemical staining assay
[11] = test system: LCSC-4; test: Antitumor activity against human LCSC-4 cells xenografted in NOD-SCID mouse assessed as increase in SP5 expression at 10 mg/kg, ip administered for 8 weeks by immunohistochemical staining assay; format: functional, organism-based
Summary of the method: (§4)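 NOD-SCID mice given 100,000 single cells from dissociated wild-type TIC spheres subcutaneously. Established tumors split into vehicle or 10 mg/kg inhibitor groups, dosed intraperitoneally for 8 weeks. Tumor size measured weekly and tumor weight taken at euthanasia. Tumors fixed in 10% formaldehyde and stained by IHC (×20) for G9A, H3K9Me2, FOXP1 and SP5; t test.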

[12] = test system: LCSC-4; test: Antitumor activity against human LCSC-4 cells xenografted in NOD-SCID mouse assessed as decrease in G9a expression at 10 mg/kg, ip administered for 8 weeks by immunohistochemical staining assay; format: functional, organism-based; summary of the method: as §4
[13] = test system: LCSC-2; test: Antitumor activity against human LCSC-2 cells assessed as increase in ROBO1 expression by Western blot analysis; format: functional, cell-based; summary of the method: as §1
[14] = test system: LCSC-4; test: Antitumor activity against human LCSC-4 cells assessed as increase in DPP4 expression by Western blot analysis; format: functional, cell-based; summary of the method: as §1
[15] = test system: LCSC-4; test: Antitumor activity against human LCSC-4 cells assessed as increase in FOXP1 expression by Western blot analysis; format: functional, cell-based; summary of the method: as §1
[16] = test system: LCSC-4; test: Antitumor activity against human LCSC-4 cells assessed as increase in STAMBPL1 expression by Western blot analysis; format: functional, cell-based; summary of the method: as §1
[17] = test system: LCSC-4; test: Antitumor activity against human LCSC-4 cells xenografted in NOD-SCID mouse assessed as increase in FOXP1 expression at 10 mg/kg, ip administered for 8 weeks by immunohistochemical staining assay; format: functional, organism-based; summary of the method: as §4
[18] = test system: LCSC-2; test: Antitumor activity against human LCSC-2 cells assessed as increase in DPP4 expression by Western blot analysis; format: functional, cell-based; summary of the method: as §1
[19] = test system: LCSC-1; test: Antitumor activity against human LCSC-1 cells assessed as decrease in tumor sphere formation at 10 uM for 72 hrs; format: functional, cell-based; summary of the method: as §2
[20] = test system: LCSC-2; test: Antitumor activity against human LCSC-2 cells assessed as increase in SP5 expression by Western blot analysis; format: functional, cell-based; summary of the method: as §1
[21] = test system: LCSC-2; test: Antitumor activity against human LCSC-2 cells assessed as decrease in tumor sphere formation at 10 uM for 72 hrs; format: functional, cell-based; summary of the method: as §2
[22] = test system: LCSC-2; test: Antitumor activity against human LCSC-2 cells assessed as increase in FOXP1 expression by Western blot analysis; format: functional, cell-based; summary of the method: as §1
[23] = test system: LCSC-4; test: Antitumor activity against human LCSC-4 cells xenografted in NOD-SCID mouse assessed as suppression of tumor volume at 10 mg/kg, ip administered for 8 weeks; format: functional, organism-based; summary of the method: as §4
[24] = test system: LCSC-2 (human); test: Antitumor activity against human LCSC-2 cells xenografted in NOD-SCID mouse assessed as decrease in H3K9Me2 expression at 10 mg/kg, ip administered for 8 weeks by immunohistochemical staining assay
[25] = test system: LCSC-4; test: Antitumor activity against human LCSC-4 cell assessed as decrease in cell proliferation at 10 uM for 72 hrs by CCK-8 assay; format: functional, cell-based; summary of the method: as §3
[26] = test system: LCSC-4; test: Antitumor activity against human LCSC-4 cells assessed as increase in ROBO1 expression by Western blot analysis; format: functional, cell-based; summary of the method: as §1
[27] = test system: LCSC-1; test: Antitumor activity against human LCSC-1 cells assessed as decrease in cell proliferation at 10 uM for 72 hrs by CCK-8 assay; format: functional, cell-based; summary of the method: as §3
[28] = test system: LCSC-4; test: Antitumor activity against human LCSC-4 cells xenografted in NOD-SCID mouse assessed as decrease in H3K9Me2 expression at 10 mg/kg, ip administered for 8 weeks by immunohistochemical staining assay; format: functional, organism-based; summary of the method: as §4

Measured: Activity

COc1cc2c(NC3CCN(C(C)C)CC3)nc(N3CCC(F)(F)CC3)nc2cc1OCCCN1CCCC1
active: all assays above
